In the library only some 2.7% were active in any assay of this set; here they are far more common.
ARFGAP1 inhibitor – inhibitors of rat ARFGAP1. AID 651572. Q62848. inhibition, % at 16.5 µM. Arfgap1-stimulated ARF1 GTP hydrolysis, GDP FP detection. 360,000 compounds, 0.26% hits;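 active = inhibition above a per-plate limit, mean inhibition of low control wells plus 3 SD, cut at about 25% in these data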
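System: truncated rat Arfgap1 GAP domain / Benchmarks: high control wells lacking Arfgap1, low control full reaction with DMSO / Times: compound-enzyme preincubation 20 min, reaction 120 min, detection 60 min, 25 °C / Repeats: one replicate per compound / Also added: human ARF1(Δ1-17)-GTP substrate / Measured by: Tracer-displacement fluorescence polarization with EDTA stop, 620/688 nm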
sPLA2-III inh – Inhibits HGIII-sPLA2 liposome hydrolysis, primary screen | inhibition, % at 12.2 µM | AID 743126 | QFRET BODIPY PC-A2 liposome hydrolysis, fluorescence | Q9NZ20 | 370,000 compounds, 0.56% hits;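 active = inhibition above mean plus 3 SD of compounds lying within the high and low control bounds, cut at about 19% in these data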
MsrA inh – bovine MsrA inhibition | purified bovine MsrA, absorbance read-out | inhibition, % at 15.5 µM | 360,000 compounds, 0.75% hits | AID 651718; in the data active = inhibition above about 4.5%
ASAP1 inh – inhibitors of human ASAP1 ArfGAP activity; Q9ULH1; ASAP1-stimulated ARF1 GTP hydrolysis, GDP FP detection; inhibition, % at 16.5 µM; 360,000 compounds, 0.19% hits; AID 624377; in the data active = inhibition above about 25%
NR1D1 modulator – modulators of human Rev-erb alpha DNA binding. AID 1259318. 370,000 compounds, 0.79% hits. Rev-erbα–FITC-DNA binding, fluorescence polarization, 90 min. activity, % at 10 µM;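 active = activity above about 14%, limit read from the data; passing the limit was not always enough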
Target sequence (P20393 whole entry, looked up): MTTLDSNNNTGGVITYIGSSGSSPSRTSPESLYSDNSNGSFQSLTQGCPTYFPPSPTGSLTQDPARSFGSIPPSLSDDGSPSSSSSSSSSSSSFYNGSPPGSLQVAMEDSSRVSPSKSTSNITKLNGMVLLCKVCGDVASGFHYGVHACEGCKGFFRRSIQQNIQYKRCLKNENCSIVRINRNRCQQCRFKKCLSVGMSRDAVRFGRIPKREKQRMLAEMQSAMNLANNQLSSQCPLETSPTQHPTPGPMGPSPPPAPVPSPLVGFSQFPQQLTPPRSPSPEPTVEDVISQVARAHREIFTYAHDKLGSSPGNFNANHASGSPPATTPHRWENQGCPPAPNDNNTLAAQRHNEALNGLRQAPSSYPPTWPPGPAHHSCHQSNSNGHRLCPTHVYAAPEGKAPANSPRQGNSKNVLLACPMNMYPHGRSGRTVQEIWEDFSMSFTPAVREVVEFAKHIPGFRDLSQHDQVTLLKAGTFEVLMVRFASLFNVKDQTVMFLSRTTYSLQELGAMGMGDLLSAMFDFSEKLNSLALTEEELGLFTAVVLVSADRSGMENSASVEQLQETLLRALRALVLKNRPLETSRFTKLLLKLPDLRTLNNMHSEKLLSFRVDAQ
bovine MsrA act – activates bovine MsrA enzyme | purified bovine MsrA, absorbance read-out | activation, % at 10.6 µM | 360,000 compounds, 0.3% hits | AID 602163; in the data active = activation above about 7.5%
hGIII sPLA2 conf – human GIII-sPLA2 inhibition, confirmation; recombinant hGIII-sPLA2, BODIPY PC-A2 QFRET fluorescence; shares compounds with sPLA2-III inh; AID 743280; 2,000 compounds, 34% hits; inhibition, % at 12.2 µM;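 active = mean inhibition across triplicates above the hit cutoff set in the earlier primary screen, cut at about 19% in these data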
BODIPY interf – optically interferes with 535nm fluorescence in sPLA2 counter-screen | inhibition, % at 12.2 µM | shares compounds with sPLA2-III inh | BODIPY FL product fluorescence interference, QFRET | AID 743282 | 2,000 compounds, 8.5% hits;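 active = average inhibition above the solvent-only control mean plus 3 SD, cut at about 6% in these data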
BODIPY interf DR – counter-screen for HGIII-sPLA2 inhibitors: 535nm fluorescence interference, dose response; BODIPY FL product fluorescence interference, cell-free; IC50, µM; 240 tested, under 10 active; shares compounds with sPLA2-III inh;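 active = IC50 at or below 10 µM; inactive = IC50 above 10 µM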
Of the large screens only hits and unclear results are named; the others gave an inactive call (follow-up assays come after a bar, where shown).

O=C(c1ccc(C#Cc2ccccc2)cc1)N1CCC(O)CC1	none (no result: ARFGAP1 inhibitor, MsrA inh, ASAP1 inh, bovine MsrA act)
COc1cccc(Sc2ccccc2CN(C)C)c1	sPLA2-III inh 20 | hGIII sPLA2 conf inactive | BODIPY interf inactive
O=C(NNC(=O)c1cc2ccccc2cc1O)Nc1ccc(Br)cc1	sPLA2-III inh 31 | hGIII sPLA2 conf 31 | BODIPY interf 6.2
O=C(NNC(=S)Nc1ccccc1)c1cc(Br)ccc1Cl	sPLA2-III inh 33 | hGIII sPLA2 conf 28 | BODIPY interf 6.1
C=CCNC(=S)NNC(=O)c1ccc(C)c(Cl)c1	sPLA2-III inh 23 | hGIII sPLA2 conf 21 | BODIPY interf inactive
Cc1ccc(C(O)c2ncc(-c3ccc(Cl)cc3)[nH]2)cc1 (stereo not drawn)	none
C=CCn1c(SCC(=O)C(C)(C)C)nnc1-c1ccc(Cl)cc1	none (no result: ARFGAP1 inhibitor, MsrA inh, ASAP1 inh, bovine MsrA act)
CCN1C(=NCCc2ccc(Br)cc2)N[C@@H](c2ccccc2)[C@H](C(=O)OC)[C@H]1C	none
CC1=C(C(=O)Nc2ccccc2C)C(c2ccc(C)o2)NC(=S)N1 (stereo not drawn)	sPLA2-III inh 20.1 | hGIII sPLA2 conf 22.0 | BODIPY interf inactive
COc1cc(C=C2C(=O)c3ccccc3C2=O)cc(OC)c1OC	none
CCCCN(C(=O)CSc1nn(-c2ccc(F)cc2)c(=S)s1)c1c(N)n(CCCC)c(=O)[nH]c1=O	none
COc1ccc(NC(=O)c2ccccc2NC(=O)c2ccccc2C(=O)O)c(OC)c1	sPLA2-III inh 22 | hGIII sPLA2 conf inactive | BODIPY interf inactive
O=C(OCc1cc2ccccc2[nH]c1=O)c1ccccn1	none
Cc1ccc(NC(=S)N2CCN(Cc3ccccc3)CC2)c(C)c1	sPLA2-III inh 21 | hGIII sPLA2 conf inactive | BODIPY interf inactive
Cc1ccccc1Nc1nc(N)[nH]c(=O)c1N=O	none
CCCCCN1CCCCC(NC(=O)c2ccc3ccccc3c2)C1=O (stereo not drawn)	none (no result: ARFGAP1 inhibitor, MsrA inh, ASAP1 inh, bovine MsrA act)
Cc1ccc(S(=O)(=O)NNC(=O)c2sc(=S)n(C)c2C)cc1	sPLA2-III inh 23 | hGIII sPLA2 conf inactive | BODIPY interf inactive
C=CCNC(=S)NNC(=O)c1cccn(Cc2ccc(Cl)c(Cl)c2)c1=O	sPLA2-III inh 25 | hGIII sPLA2 conf 31 | BODIPY interf inactive | BODIPY interf DR inactive
CCCNC(=O)Nc1cccc(C(=O)OC)c1	sPLA2-III inh 21 | hGIII sPLA2 conf inactive | BODIPY interf inactive
COc1ccc2nc(SCC(C)=O)c(C#N)cc2c1	none
Cn1c(/C(C#N)=C(\O)c2ccc([N+](=O)[O-])s2)nc2ccccc21	none
O=C(c1cccc(F)c1F)N1CCCC(c2nc(-c3cccs3)no2)C1 (stereo not drawn)	none (no result: ARFGAP1 inhibitor, MsrA inh, ASAP1 inh, bovine MsrA act)
O=C(O)CSc1ncnc2c1sc1nc(-c3ccccc3)c3c(c12)CCC3	none
C=CCNC(=S)NNC(=O)c1cccn(Cc2ccc(Cl)cc2Cl)c1=O	sPLA2-III inh 26 | hGIII sPLA2 conf 22 | BODIPY interf inactive
CCOc1ccc(NC(=S)NN2C(C)CCCC2C)cc1 (stereo not drawn)	sPLA2-III inh 22 | hGIII sPLA2 conf inactive | BODIPY interf inactive
CCOC(=O)C1CCN(S(=O)(=O)c2ccc(-c3ccc(=O)[nH]n3)o2)CC1	none
CN(Cc1cnn(C)c1)Cc1nc(COc2ccccc2)no1	none
CC(=O)Nc1ccc(NC(C)=C(C#N)C#N)cc1	sPLA2-III inh 20 | hGIII sPLA2 conf inactive | BODIPY interf inactive
NC(Cc1ccc(C(F)(F)F)cc1)c1csc(Nc2cc(Oc3ccccc3)ncn2)n1 (stereo not drawn)	sPLA2-III inh 25 | hGIII sPLA2 conf inactive | BODIPY interf inactive
